Drawing on ChEMBL document CHEMBL1124479, “N-[(arylmethoxy)phenyl] and N-[(arylmethoxy)naphthyl] sulfonamides: potent orally active leukotriene D4 antagonists of novel structure” (J Med Chem, 1989), this text covers inhibition in vivo and inhibition for 38 compounds.

The test system of experiment [1] is Cavia porcellus. The experiment can be described thus: Inhibition of ovalbumin-induced bronchoconstriction when compound was administered intraduodenally at a dose of 50 mg/kg in guinea pig. It is filed as functional. To be noted: route intraduodenal. The gist of the method: (§1)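 Single-dose screen in guinea pigs, with n animals per group. Significance versus control used a two-tailed Student's t test (p < 0.05), or one-way ANOVA with contrasts based on each treatment's difference from its own control mean.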

The subject of experiment [2] is Cavia porcellus. The experiment is described as follows: Inhibition of Leukotriene D4 induced bronchoconstriction in guinea pig by 50 mg/kg i.d. To be noted: at 50 mg/kg.
Experiment [3] deals with Cavia porcellus. The experiment is described as follows: Inhibition of Leukotriene D4 induced bronchoconstriction when compound was administered intraduodenally at a dose of 25 mg/kg in guinea pig.
The test system of experiment [4] is Cavia porcellus. The experiment can be described thus: Inhibition of Leukotriene D4 induced bronchoconstriction when compound was administered perorally at a dose of 50 mg/kg in guinea pig. It is filed as functional. To be noted: route oral. The gist of the method: as §1
The test system of experiment [5] is Cavia porcellus. The experiment can be described thus: Inhibition of ovalbumin-induced bronchoconstriction when compound was administered perorally at a dose of 50 mg/kg in guinea pig. The experiment is classed as functional. To be noted: route oral. The gist of the method:
as §1

Experiment [6] has as its system Cavia porcellus. The experiment is described as follows: Percentage inhibition of Leukotriene D4 when Compound was administered perorally at a dose of 50 mg/kg in guinea pig,. The experiment is classed as functional. As to conditions: route oral. The gist of the method:
as §1

The test system of experiment [7] is Cavia porcellus. The experiment can be described thus: Inhibition of Leukotriene D4 induced bronchoconstriction when compound was administered perorally at a dose of 25 mg/kg in guinea pig. It is filed as functional. To be noted: route oral. In a few lines: as §1
Experiment [8] concerns Cavia porcellus. The experiment can be described thus: Inhibition of ovalbumin-induced bronchoconstriction when compound was administered perorally at a dose of 25 mg/kg in guinea pig. It is filed as functional. To be noted: route oral. In a few lines: as §1

For orientation: inhibition in vivo means the share of the control response that was lost under treatment. Read a high inhibition in vivo as a strong effect. One may read the inhibition as the drop in the measured response relative to a control, in per cent.

SMILES strings stand for the structures.

`CCCS(=O)(=O)Nc1cccc(OCc2nc3ccccc3s2)c1` showed an inhibition in vivo at 50 mg/kg in experiment [1] of 18%. In experiment [2], the inhibition is 48%.
Consider `O=S(=O)(Nc1cccc(Oc2ccccn2)c1)C(F)(F)F`, for which the inhibition in experiment [3] turned out to be 11%.
In the case of `CCCS(=O)(=O)Nc1cccc(OCc2nc3ccccc3n2C)c1`, the inhibition in vivo at 50 mg/kg in experiment [4] worked out at 36%; in experiment [1], 31%; in experiment [5], 17%. In addition, the inhibition in experiment [2] is 37%.
As for `CS(=O)(=O)Nc1ccc([N+](=O)[O-])cc1OCc1ccc2ccccc2n1`, in experiment [3], the inhibition is 28%.
As to `CCS(=O)(=O)Nc1ccc2ccc(OCc3ccc4ccccc4n3)cc2c1`, the inhibition in vivo at 50 mg/kg is 34% in experiment [4], 20% in experiment [1] and 24% in experiment [5]. The inhibition in experiment [2] is 91%.
On to `Cc1ccc(S(=O)(=O)Nc2cccc(SCc3ccc4ccccc4n3)c2)cc1`, for which, in experiment [3], the inhibition was 10%.
Still for that read-out and setting: with `O=C(O)c1ccc(S(=O)(=O)Nc2cccc(OCc3ccc4ccccc4n3)c2)cc1` the figure was 0%.
As for `O=C1CS(=O)(=O)Nc2cc(OCc3ccc4ccccc4n3)ccc21`, testing at 50 mg/kg in experiment [4] gave an inhibition in vivo of 3%. For the same compound, the inhibition in experiment [3] was found to be 78%.
In turn, `CCS(=O)(=O)Nc1cccc(OCc2cc3ccccc3s2)c1` came in with an inhibition in vivo at 50 mg/kg in experiment [1] of 4%. In addition, in experiment [3], the inhibition stood at 13%.
Take `O=S(=O)(Nc1cccc(OCc2csc3ccccc23)c1)C(F)(F)F`: in experiment [3], the inhibition is 13%.
For the compound `CCCS(=O)(=O)N(c1cccc(OCc2nc3ccccc3s2)c1)S(=O)(=O)CCC`, in experiment [2], the inhibition amounted to 38%.
For `O=S(=O)(Nc1ccccc1OCc1ccc2ccccc2n1)C(F)(F)F`, the inhibition in experiment [3] amounted to 24%.
On to `CCS(=O)(=O)Nc1cccc(OCc2nc3ccccc3n2C)c1`, for which, in experiment [1], the inhibition in vivo at 50 mg/kg is 16%. Moreover, the inhibition in experiment [2] was 75%.
Take `O=S(=O)(Nc1cccc(OCc2nc3ccccc3s2)c1)C(F)(F)F`: the inhibition in experiment [3] came out at 94%.
As for `CCCCS(=O)(=O)Nc1ccc2ccc(OCc3ccc4ccccc4n3)cc2c1`, the inhibition in experiment [2] amounted to 51%.
The same measure, in the same setting: with `CCS(=O)(=O)Nc1ccc2ccc(OCc3nc4ccccc4s3)cc2c1` the figure was 27%.
Consider `CCCCS(=O)(=O)Nc1cccc(OCc2nc3ccccc3n2C)c1`, for which, in experiment [1], at 50 mg/kg the inhibition in vivo was 8%. In addition, in experiment [2], the inhibition was 2%.
The compound `CS(=O)(=O)Nc1cccc(OCc2nc3ccccc3s2)c1` gave an inhibition in vivo at 50 mg/kg in experiment [1] of 44%. Further, the inhibition in experiment [2] came out at 60%.
With `O=S(=O)(Nc1cccc(OCc2ccc3ccccc3n2)c1)c1ccc(C(F)(F)F)cc1`, the inhibition in experiment [3] turned out to be 46%.
On to `COC(=O)CS(=O)(=O)Nc1cccc(OCc2ccc3ccccc3n2)c1`, for which the inhibition in experiment [3] came out at 69%.
In the case of `O=S(=O)(Nc1cccc(Oc2cccc3cccnc23)c1)C(F)(F)F`, the inhibition in experiment [3] was 50%.
Still for that read-out and setting: next, `O=C(O)CS(=O)(=O)Nc1cccc(OCc2ccc3ccccc3n2)c1`: 58%.
Turning to `O=S(=O)(NCCc1cccc(OCc2ccc3ccccc3n2)c1)C(F)(F)F`, the inhibition in experiment [3] amounted to 14%.
Consider `CCS(=O)(=O)Nc1ccc2ccc(OCc3ccc4ccccc4c3)cc2c1`, for which, in experiment [2], the inhibition was determined as 28%.
With `O=S(=O)(CC(F)(F)F)Nc1cccc(OCc2ccc3ccccc3n2)c1`, the inhibition in experiment [3] was 100%.
Consider `CS(=O)(=O)Nc1ccc2ccc(OCc3ccc4ccccc4n3)cc2c1`, for which the inhibition in experiment [2] is 68%.
For the compound `CCS(=O)(=O)Nc1cccc(OCc2nc3ccccc3s2)c1`, the results for the inhibition in vivo at 50 mg/kg in experiment [1], in experiment [6] and in experiment [5] were 35%, 13% and 32%, respectively. In addition, in experiment [2], the inhibition was 41%.
As for `CCCS(=O)(=O)N(c1cccc(OCc2ccc3ccccc3n2)c1)S(=O)(=O)CCC`, the inhibition in experiment [2] was 4%.
Still for that read-out and setting: with `CCCCS(=O)(=O)Nc1cccc(OCc2ccc3ccccc3n2)c1` the figure was 30%.
Take `O=S(=O)(Nc1ccc(OCc2ccc3ccccc3n2)cc1)C(F)(F)F`: the inhibition in experiment [3] amounted to 28%.
In experiment [1], `CCS(=O)(=O)Nc1cccc(OCc2ccc3ccccc3n2)c1` showed an inhibition in vivo at 50 mg/kg of 0%. In addition, the inhibition in experiment [2] was 83%.
`CCS(=O)(=O)Nc1cccc(OCc2ccc3ccccc3c2)c1`: the inhibition in experiment [2] turned out to be 42%.
For `CCCCS(=O)(=O)Nc1cccc(OCc2nc3ccccc3s2)c1`, the inhibition in vivo at 50 mg/kg in experiment [1] was 16%. For the same compound, in experiment [2], the inhibition is 56%.
For the compound `CN(C)S(=O)(=O)Nc1cccc(OCc2ccc3ccccc3n2)c1`, the inhibition in experiment [3] is 11%.
For the compound `CCS(=O)(=O)Nc1cccc2ccc(OCc3ccc4ccccc4n3)cc12`, the inhibition in experiment [2] is -6%.
On the same count and under the same terms, next, `CCS(=O)(=O)N(C)c1ccc2ccc(OCc3ccc4ccccc4n3)cc2c1`: 37%.
With `O=S(=O)(Nc1cccc(SCc2ccc3ccccc3n2)c1)C(F)(F)F`, the inhibition in vivo at 25 mg/kg was determined as 97% in experiment [7] and 59% in experiment [8]. For the same compound, the inhibition in experiment [3] turned out to be 85%.
In the case of `O=S(=O)(Nc1ccccc1SCc1ccc2ccccc2n1)C(F)(F)F`, in experiment [3], the inhibition is -5%.
